From ChEMBL document CHEMBL1127300, “Identification, synthesis, and characterization of a unique class of N-methyl-D-aspartate antagonists. The 6,11-ethanobenzo[b]quinolizinium cation” (J Med Chem, 1994) come the findings set out here.

The target in assay [1] is Glutamate NMDA receptor. The assay can be described thus: Binding affinity was determined towards NMDA receptor using [3H]thienylcyclidine as radioligand. It counts as protein-complex assay. In a few lines: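 Rat (male Sprague–Dawley) whole-brain membranes, washed three times in 50 mM Tris-HCl pH 7.7 and resuspended in 5 mM Tris-HCl at 0.5 mg protein/tube. About 1 nM [3H]TCP final with varied test concentrations. 25 min at room temperature. Nonspecific binding defined with 100 μM PCP. Filtration on PEI-soaked glass-fibre filters and scintillation counting.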

The species named for assay [2] is Mus musculus. The assay can be described thus: In vitro neuroprotective efficacy determined to protect cultured mouse cortical neurons from an excitotoxic exposure to NMDA. It counts as functional.
The nature of assay [3]: Ratio between closed channel blockade to open channel blockade. It counts as functional. In a few lines:
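Whole-cell voltage clamp at −60 mV, room temperature (ca. 23 °C), in day-13 mouse cortical neurons; 100 μM NMDA. Open-channel block: NMDA with compound for 300 s; current at 300 s normalized to peak, % inhibition vs controls. Closed-channel block: 30 min with compound plus 10 μM 7-chlorokynurenate without NMDA, 1–2 min wash, then NMDA response vs two baseline responses. IC50 from Hill-type fit.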

Assay [4] is described as follows: Percent inhibition of radioligand [3H]NECA binding to A1,A2 receptor at 10 uM concentration.
Assay [5] has as its target Sigma non-opioid intracellular receptor 1 (Mus musculus) (UniProt O55242). The assay can be described thus: Percent inhibition of radioligand [3H]DTG binding to sigma receptor at 10 uM concentration.
For assay [6], the target named is Alpha-1 adrenergic receptor (Mus musculus) (UniProt P97714+P97717+P97718). The assay can be described thus: Percent inhibition of radioligand [3H]prazosin binding to alpha-1 receptor at 10 uM concentration. It counts as protein assay.
Sequence of Alpha-1 adrenergic receptor (Mus musculus) (P97714 whole entry, looked up): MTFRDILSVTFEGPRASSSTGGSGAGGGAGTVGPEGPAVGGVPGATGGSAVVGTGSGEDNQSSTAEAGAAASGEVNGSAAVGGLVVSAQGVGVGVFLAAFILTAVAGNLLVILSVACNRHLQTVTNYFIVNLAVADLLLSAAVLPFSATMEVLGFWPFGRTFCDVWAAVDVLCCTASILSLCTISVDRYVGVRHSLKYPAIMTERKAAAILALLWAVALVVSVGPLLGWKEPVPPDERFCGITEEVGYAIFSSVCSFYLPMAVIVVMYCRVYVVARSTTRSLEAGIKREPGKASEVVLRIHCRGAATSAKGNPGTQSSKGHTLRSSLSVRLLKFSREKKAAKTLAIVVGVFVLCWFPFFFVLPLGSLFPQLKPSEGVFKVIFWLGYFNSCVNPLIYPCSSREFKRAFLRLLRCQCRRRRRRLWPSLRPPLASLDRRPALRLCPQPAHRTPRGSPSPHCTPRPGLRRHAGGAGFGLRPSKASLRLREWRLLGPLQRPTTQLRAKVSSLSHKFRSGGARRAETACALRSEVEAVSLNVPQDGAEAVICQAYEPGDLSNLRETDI
Sequence of Alpha-1 adrenergic receptor (Mus musculus) (P97717 whole entry, looked up): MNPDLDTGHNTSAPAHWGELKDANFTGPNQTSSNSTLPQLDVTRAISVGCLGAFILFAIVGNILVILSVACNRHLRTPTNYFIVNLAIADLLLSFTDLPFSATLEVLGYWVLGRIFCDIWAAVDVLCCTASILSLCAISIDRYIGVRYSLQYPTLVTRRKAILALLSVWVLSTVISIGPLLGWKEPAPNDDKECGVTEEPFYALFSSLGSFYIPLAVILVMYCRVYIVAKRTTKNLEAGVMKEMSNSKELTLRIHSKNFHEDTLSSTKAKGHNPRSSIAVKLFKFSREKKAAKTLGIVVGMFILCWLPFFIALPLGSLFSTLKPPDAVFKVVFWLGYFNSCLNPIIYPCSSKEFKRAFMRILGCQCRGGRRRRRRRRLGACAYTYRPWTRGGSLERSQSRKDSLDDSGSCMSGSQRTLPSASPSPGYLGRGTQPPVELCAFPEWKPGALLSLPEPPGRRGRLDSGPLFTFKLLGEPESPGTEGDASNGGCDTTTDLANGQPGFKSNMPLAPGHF
Sequence of Alpha-1 adrenergic receptor (Mus musculus) (P97718 whole entry, looked up): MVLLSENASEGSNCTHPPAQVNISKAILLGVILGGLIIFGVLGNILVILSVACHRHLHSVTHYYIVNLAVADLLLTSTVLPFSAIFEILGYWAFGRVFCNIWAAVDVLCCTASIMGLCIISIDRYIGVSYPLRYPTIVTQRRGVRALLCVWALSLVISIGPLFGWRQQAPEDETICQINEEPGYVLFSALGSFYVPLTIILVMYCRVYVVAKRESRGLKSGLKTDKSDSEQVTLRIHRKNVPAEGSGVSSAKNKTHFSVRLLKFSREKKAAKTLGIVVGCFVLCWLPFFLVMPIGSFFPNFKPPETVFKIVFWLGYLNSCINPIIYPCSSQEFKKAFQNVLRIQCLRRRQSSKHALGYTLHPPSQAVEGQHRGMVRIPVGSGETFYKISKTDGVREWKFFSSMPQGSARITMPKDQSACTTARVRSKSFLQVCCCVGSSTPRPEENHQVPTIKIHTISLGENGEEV
Assay [7] addresses Histamine H1 receptor (Mus musculus) (UniProt P70174). The assay can be described thus: Percent inhibition of radioligand [3H]pyrilamine binding to H1 receptor at 10 uM concentration.
Assay [8] deals with Opioid receptor (Mus musculus) (UniProt P42866+P32300+P33534). The assay can be described thus: Percent inhibition of radioligand [3H]-naxalone binding to opiate receptor at 10 uM concentration. Format: protein assay.
Sequence of Opioid receptor (Mus musculus) (P32300 whole entry, looked up): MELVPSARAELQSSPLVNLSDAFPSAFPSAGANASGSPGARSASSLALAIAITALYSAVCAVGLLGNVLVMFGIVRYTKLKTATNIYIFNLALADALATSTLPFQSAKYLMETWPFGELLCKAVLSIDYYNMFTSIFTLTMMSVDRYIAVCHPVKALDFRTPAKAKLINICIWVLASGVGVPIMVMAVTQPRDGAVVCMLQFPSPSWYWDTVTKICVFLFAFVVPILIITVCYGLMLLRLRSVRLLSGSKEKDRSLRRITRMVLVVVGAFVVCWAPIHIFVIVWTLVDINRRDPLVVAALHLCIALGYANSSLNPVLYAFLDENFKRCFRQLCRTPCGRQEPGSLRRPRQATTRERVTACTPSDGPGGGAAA
Sequence of Opioid receptor (Mus musculus) (P33534 whole entry, looked up): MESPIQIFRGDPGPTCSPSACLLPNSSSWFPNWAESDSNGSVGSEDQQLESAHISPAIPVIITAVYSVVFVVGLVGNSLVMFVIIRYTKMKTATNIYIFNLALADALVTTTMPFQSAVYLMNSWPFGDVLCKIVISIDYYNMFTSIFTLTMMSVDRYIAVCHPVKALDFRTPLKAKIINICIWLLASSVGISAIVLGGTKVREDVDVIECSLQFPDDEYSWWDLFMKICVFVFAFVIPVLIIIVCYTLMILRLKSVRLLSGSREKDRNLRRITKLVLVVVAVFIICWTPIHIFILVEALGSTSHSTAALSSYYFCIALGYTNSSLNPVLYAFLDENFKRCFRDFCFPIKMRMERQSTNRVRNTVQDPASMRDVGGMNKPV
Sequence of Opioid receptor (Mus musculus) (P42866 whole entry, looked up): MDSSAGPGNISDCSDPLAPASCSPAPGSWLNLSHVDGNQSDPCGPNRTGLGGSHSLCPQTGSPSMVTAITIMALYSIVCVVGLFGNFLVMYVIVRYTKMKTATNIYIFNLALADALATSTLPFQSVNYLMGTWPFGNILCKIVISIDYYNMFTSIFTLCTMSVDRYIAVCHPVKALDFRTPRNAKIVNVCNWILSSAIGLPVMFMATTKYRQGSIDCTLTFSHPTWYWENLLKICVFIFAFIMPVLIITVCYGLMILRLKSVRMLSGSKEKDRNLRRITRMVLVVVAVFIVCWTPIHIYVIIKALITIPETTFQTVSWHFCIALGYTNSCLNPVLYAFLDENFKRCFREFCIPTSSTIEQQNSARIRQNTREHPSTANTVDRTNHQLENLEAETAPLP
Assay [9] has as its target D(1A) dopamine receptor (Mus musculus) (UniProt Q61616). In words: Percent inhibition of radioligand [3H]SCH-23,390 binding to dopamine receptor D1 at 10 uM concentration.
The species named for assay [10] is Mus musculus. In words: Percent inhibition of radioligand [3H]-LSD binding to 5-HT receptor at 10 uM concentration.
Assay [11] concerns the target Muscarinic acetylcholine receptor (Mus musculus) (UniProt Q920H4+Q9ERZ4+P12657+P32211+Q9ERZ3). In words: Percent inhibition of radioligand [3H]QNB binding to muscarinic receptor at 10 uM concentration. It counts as protein assay.
Assay [12] concerns the target D(2) dopamine receptor (Mus musculus) (UniProt P61168). In words: Percent inhibition of radioligand [3H]raclopride binding to D2 receptor at 10 uM concentration.
In assay [13] the target is Alpha-2 adrenergic receptor (Mus musculus) (UniProt P30545+Q01338+Q01337). In words: Percent inhibition of radioligand [3H]rauwolscine binding to alpha-2 receptor at 10 uM concentration. Format: protein assay.
Assay [14] deals with Beta-adrenergic receptor (Mus musculus) (UniProt P34971+P18762+P25962). The assay can be described thus: Percent inhibition of radioligand [3H]DHAP binding to beta receptor at 10 uM concentration. Format: protein assay.
Assay [15] is filed under the species Mus musculus. In words: Electrophysiological responses in open channel block to NMDA were recorded in 13-day old mouse cortical neuronal cultures. It counts as functional.
The species named for assay [16] is Mus musculus. In words: In vitro for neuroprotective efficacy to protect cultured cortical neurons from an excitotoxic exposure to NMDA receptor. It counts as functional.
The species named for assay [17] is Mus musculus. In words: Electrophysiological responses in closed channel block to NMDA were recorded in 13-day old mouse cortical neuronal cultures. Format: functional.
Assay [18] has as its target Glutamate NMDA receptor. In words: Binding affinity was determined towards NMDA receptor using [3H]TCP as radioligand in rat. In a few lines:
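Rat (male Sprague–Dawley) whole-brain membranes, washed three times in 50 mM Tris-HCl pH 7.7 and resuspended in 5 mM Tris-HCl at 0.5 mg protein/tube. About 1 nM [3H]TCP final with varied test concentrations. 25 min at room temperature. Nonspecific binding defined with 100 μM PCP. Filtration on PEI-soaked glass-fibre filters and scintillation counting. Ki from EBDA/LIGAND; mean ± SEM of ≥3 determinations in triplicate.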

Assay [19] in a line: Percent inhibition of […] binding to GABA-A benzodiazepine receptor at 10 uM.
Assay [20] addresses D(1A) dopamine receptor (Mus musculus) (UniProt Q61616). The assay can be described thus: Percent inhibition of radioligand [3H]SCH-23390 binding to dopamine receptor D1 at 10 uM concentration.

Each structure is given as a SMILES string. Structures can show the parent of a compound that is named as a salt.

Sequence of Histamine H1 receptor (Mus musculus) (P70174 whole entry): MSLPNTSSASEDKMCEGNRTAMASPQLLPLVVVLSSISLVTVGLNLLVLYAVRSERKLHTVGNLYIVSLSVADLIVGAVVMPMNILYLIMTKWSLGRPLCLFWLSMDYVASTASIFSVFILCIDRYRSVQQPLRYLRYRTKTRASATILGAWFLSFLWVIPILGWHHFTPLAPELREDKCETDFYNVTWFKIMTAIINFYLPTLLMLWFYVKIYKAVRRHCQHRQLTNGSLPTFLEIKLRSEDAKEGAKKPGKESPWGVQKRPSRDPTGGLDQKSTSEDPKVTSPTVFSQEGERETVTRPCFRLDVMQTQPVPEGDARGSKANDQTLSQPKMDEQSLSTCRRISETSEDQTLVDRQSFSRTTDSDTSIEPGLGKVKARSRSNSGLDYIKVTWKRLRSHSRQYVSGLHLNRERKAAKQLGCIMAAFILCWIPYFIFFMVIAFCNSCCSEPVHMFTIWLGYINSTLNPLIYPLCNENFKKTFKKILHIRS
Sequence of D(2) dopamine receptor (Mus musculus) (P61168 whole entry): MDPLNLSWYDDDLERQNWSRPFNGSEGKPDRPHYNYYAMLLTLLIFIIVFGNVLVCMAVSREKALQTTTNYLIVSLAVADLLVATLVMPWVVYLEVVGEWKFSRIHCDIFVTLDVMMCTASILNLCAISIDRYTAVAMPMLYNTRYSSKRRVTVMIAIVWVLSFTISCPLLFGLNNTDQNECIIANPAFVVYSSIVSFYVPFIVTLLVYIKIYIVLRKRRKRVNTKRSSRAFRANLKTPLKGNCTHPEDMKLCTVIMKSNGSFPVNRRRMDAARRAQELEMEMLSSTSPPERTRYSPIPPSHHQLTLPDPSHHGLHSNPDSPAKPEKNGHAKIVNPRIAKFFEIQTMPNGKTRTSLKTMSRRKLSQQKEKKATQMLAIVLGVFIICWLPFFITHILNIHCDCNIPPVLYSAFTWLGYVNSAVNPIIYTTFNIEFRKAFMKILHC
Sequence of Sigma non-opioid intracellular receptor 1 (Mus musculus) (O55242 whole entry): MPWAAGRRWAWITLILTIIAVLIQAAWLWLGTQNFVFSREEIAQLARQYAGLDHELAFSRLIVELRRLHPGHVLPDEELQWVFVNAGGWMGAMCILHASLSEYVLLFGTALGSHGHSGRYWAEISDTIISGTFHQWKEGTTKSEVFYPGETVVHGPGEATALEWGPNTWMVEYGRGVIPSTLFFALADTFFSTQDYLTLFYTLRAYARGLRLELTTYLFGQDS
Sequence of D(1A) dopamine receptor (Mus musculus) (Q61616 whole entry): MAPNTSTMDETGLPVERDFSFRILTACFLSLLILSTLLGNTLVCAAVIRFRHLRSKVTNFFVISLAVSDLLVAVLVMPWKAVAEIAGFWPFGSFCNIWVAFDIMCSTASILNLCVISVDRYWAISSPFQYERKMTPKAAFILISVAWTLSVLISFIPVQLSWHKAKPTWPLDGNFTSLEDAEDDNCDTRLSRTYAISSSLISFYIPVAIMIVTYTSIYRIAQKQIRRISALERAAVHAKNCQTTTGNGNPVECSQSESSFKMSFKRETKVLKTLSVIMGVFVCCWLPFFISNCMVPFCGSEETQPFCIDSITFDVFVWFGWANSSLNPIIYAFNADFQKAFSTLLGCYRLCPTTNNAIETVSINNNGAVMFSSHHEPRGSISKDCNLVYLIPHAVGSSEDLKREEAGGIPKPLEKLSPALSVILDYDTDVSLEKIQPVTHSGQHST

What is called Ki is a dissociation constant, usually derived from enzyme kinetics or from competition with a known ligand. Low values mean tighter binding, high ones weaker binding. In the case of `CCOC1(OCC)C2c3cccc(C)c3C([n+]3ccccc32)C1(C)C` (configuration not stated), affinity at Glutamate NMDA receptor [1] was put at a Ki of 455 nM. This counts as sub-micromolar.
For orientation: IC50 means the midpoint of a concentration-inhibition curve. Low values mean greater potency in that assay, high ones weaker potency in that assay. In the assay filed under Mus musculus [2] (Mus musculus), `CCOC1(OCC)C2c3c(OC)cccc3C([n+]3ccccc32)C1(C)C` (configuration not stated) had an IC50 of 22 nM. The Ki at Glutamate NMDA receptor [1] is 13 nM.
For the compound `CCOC1(OCC)C2c3ccccc3C([n+]3ccccc32)C1(C)C` (racemic) [listing 1 of 2 here], in [3], the Ratio is above 384 CC/OC.
What is called inhibition is the relative decrease from the control value, in per cent. The low end stands for a weak effect, the high end for a strong effect. With `CCOC1(OCC)C2c3ccccc3C([n+]3ccccc32)C1(C)C` (single isomer, unassigned; (-)) [listing 1 of 2 here], the inhibition in assay [4] is 3%; in [5] it was 21%; in assay [6], 23%; in assay [7], 0%; in [8], 51%; in [9], 1%. In addition, the inhibition in the assay listed under Mus musculus [10] came out at 11%; in [11], 50%; in [12] it was 9%; in assay [13] it was 32%; in assay [14], 3%.
Compound `CC1(C)C2c3ccccc3C(c3cccc[n+]32)C12OCCCO2` (configuration not stated) gave a Ki at Glutamate NMDA receptor [1] of 2900 nM.
`CCOC1(OCC)C2(C)c3ccccc3C([n+]3ccccc32)C1(C)C.[O-][Cl+3]([O-])([O-])[O-]` (configuration not stated) had an IC50 in the assay filed under Mus musculus [2] (Mus musculus) of 32 nM. Besides, the Ki at Glutamate NMDA receptor [1] amounted to 11 nM.
Consider `CC1(C)C(=O)C2c3ccccc3C1[n+]1ccccc12` (configuration not stated), for which the Ki on Glutamate NMDA receptor [1] is above 10000 nM.
The compound `CCOC1(OCC)C2c3c(OC(C)C)cccc3C([n+]3ccccc32)C1(C)C` (configuration not stated) gave a Ki on Glutamate NMDA receptor [1] of 48 nM.
On the same count and under the same terms, to `CCOC1(OCC)C2c3ccccc3C([n+]3ccccc32)C1(CC)CC` (configuration not stated) belongs 11 nM.
The compound `CCOC1(OCC)C2c3ccccc3C([n+]3ccccc32)C1(C)C` (racemic) [listing 2 of 2 here] gave an IC50 in the assay filed under Mus musculus [15] of 260 nM. This compound returned a Ki on Glutamate NMDA receptor [1] of 8 nM.
In turn, `CCOC1(OCC)C2c3cc([N+](=O)[O-])ccc3C([n+]3ccccc32)C1(C)C.[O-][Cl+3]([O-])([O-])[O-]` (configuration not stated) displayed an IC50 in the assay filed under Mus musculus [16] of 15300 nM. The same compound returned a Ki at Glutamate NMDA receptor [1] of 2760 nM.
Take `CCCOC1(OCCC)C2c3ccccc3C([n+]3ccccc32)C1(C)C.[O-][Cl+3]([O-])([O-])[O-]` (configuration not stated): the half-inhibitory concentration (IC50) in the assay filed under Mus musculus [2] (Mus musculus) was found to be 85 nM. The same compound registered a Ki at Glutamate NMDA receptor [1] of 12 nM.
The matching figures for `CCOC1(OCC)C2c3c(Br)cccc3C([n+]3ccccc32)C1(C)C.[O-][Cl+3]([O-])([O-])[O-]` (configuration not stated): 1040 nM and 132 nM.
`CCOC1(OCC)C2c3c(OC)ccc(OC)c3C([n+]3ccccc32)C1(C)C` (configuration not stated): the Ki at Glutamate NMDA receptor [1] was above 10000 nM.
On Glutamate NMDA receptor [1], `CCOC1(OCC)C2c3ccccc3C([n+]3c(C)cccc32)C1(C)C` (configuration not stated) showed a Ki of 314 nM.
On the same count and under the same terms, to `CCOC1C2c3ccccc3C([n+]3ccccc32)C1(C)C` (stereo in doubt; 7a) belongs 465 nM; to `CCOC1(OCC)C2c3cc(C(F)(F)F)ccc3C([n+]3ccccc32)C1(C)C` (configuration not stated), 401 nM; to `CCOC1(OCC)C2c3c(O)cccc3C([n+]3ccccc32)C1(C)C` (configuration not stated), 8 nM.
On the same count and under the same terms, as for `c1ccc(C2(N3CCCCC3)CCCCC2)cc1` [PHENCYCLIDINE], the figure is 38 nM; as for `CCOC1C2c3ccccc3C([n+]3ccccc32)C1(C)C` (stereo in doubt; 7b), 1880 nM.
On the same count and under the same terms, to `CCOC1(OCC)C2c3ccc(OC)cc3C([n+]3ccccc32)C1(C)C` (configuration not stated) belongs 123 nM.
Consider `CCOC1(OCC)C2c3ccccc3C([n+]3ccccc32)C1(C)C` (single isomer, unassigned; (-)) [listing 2 of 2 here], for which half-maximal inhibition in the assay listed under Mus musculus [2] (IC50) was put at 26 nM. The compound also returned a Ki at Glutamate NMDA receptor [1] of 4 nM.
As to `CCOC1(OCC)C2c3c(OC(C)=O)cccc3C([n+]3ccccc32)C1(C)C` (configuration not stated), the affinity at Glutamate NMDA receptor [1] corresponds to a Ki of 26 nM.
With `CCOC1(OCC)C2c3ccccc3C([n+]3ccccc32)C1(OCC)OCC` (configuration not stated), at Glutamate NMDA receptor [1], the Ki was determined as 4990 nM.
In turn, `C[C@]12N[C@H](Cc3ccccc31)c1ccccc12` [DIZOCILPINE MALEATE] registered an IC50 in the assay listed under Mus musculus [17] of 5.8 nM.
Compound `CCOC1(OCC)C2c3cc(OC)ccc3C([n+]3ccccc32)C1(C)C` (configuration not stated) came in with an IC50 in the assay filed under Mus musculus [2] (Mus musculus) of 157 nM. Further, the Ki on Glutamate NMDA receptor [1] is 4 nM.
Take `CCOC1(OCC)C2c3c(C)cccc3C([n+]3ccccc32)C1(C)C` (configuration not stated): at Glutamate NMDA receptor [1], the Ki was 46 nM.
`CCOC1(OCC)C2c3cc(Br)ccc3C([n+]3ccccc32)C1(C)C.[O-][Cl+3]([O-])([O-])[O-]` (configuration not stated) had an IC50 in the assay filed under Mus musculus [2] (Mus musculus) of 173 nM. This compound also gave a Ki on Glutamate NMDA receptor [1] of 52 nM.
For `CCOC1(OCC)C2c3ccccc3C([n+]3ccccc32)C1(C)C` (single isomer, unassigned; (+)) [listing 1 of 2 here], in that order: 50 nM and 11 nM.
Compound `CCOC1(OCC)C2c3ccccc3C(C1C)[n+]1ccccc12.[O-][Cl+3]([O-])([O-])[O-]` (stereo in doubt; 1b) returned an IC50 in the assay listed under Mus musculus [2] of 1160 nM. For the same compound, the Ki at Glutamate NMDA receptor [1] was determined as 34 nM.
The compound `CCOC1(OCC)C2c3ccccc3C(C1C)[n+]1ccccc12.[O-][Cl+3]([O-])([O-])[O-]` (stereo in doubt; 1a) gave an IC50 in the assay listed under Mus musculus [2] (Mus musculus) of 810 nM. The Ki on Glutamate NMDA receptor [18] is 115 nM.
Take `CCOC1(OCC)C2c3ccccc3C([n+]3cccc(OC)c32)C1(C)C` (configuration not stated): the Ki at Glutamate NMDA receptor [1] stood at 26 nM.
Still for that read-out and setting: to `CCOC1(OCC)C2c3cc(Cl)ccc3C([n+]3ccccc32)C1(C)C` (configuration not stated) belongs 12 nM.
The same measure, in the same setting: to `COC1(OC)C2c3ccccc3C([n+]3ccccc32)C1(C)C` (configuration not stated) belongs 103 nM.
The compound `CCOC1(OCC)CC2c3ccccc3C1c1cccc[n+]12` (configuration not stated) displayed an IC50 in the assay filed under Mus musculus [2] (Mus musculus) of 95000 nM. For the same compound, affinity at Glutamate NMDA receptor [1] was put at a Ki of 3800 nM.
For `CCOC1(OCC)C2c3cccc(OC)c3C([n+]3ccccc32)C1(C)C` (configuration not stated), the Ki on Glutamate NMDA receptor [1] stood at 1840 nM.
As to `CCOC1(OCC)C2c3ccccc3C([n+]3ccccc32)C1(C)C` (single isomer, unassigned; (+)) [listing 2 of 2 here], the inhibition in [4] amounted to 1%; in [5] it was 31%; in [19], 14%; in assay [6] it was 51%; in assay [7], 55%; in assay [8], 73%. Moreover, the inhibition in the assay listed under Mus musculus [10] was 12%; in [11], 53%; in assay [12], 20%; in [20], 7%; in [13] it was 52%; in assay [14] it was 4%.
The compound `CC1(C)C2c3ccccc3C(c3cccc[n+]32)C12OCCO2` (configuration not stated) came in with a Ki on Glutamate NMDA receptor [1] of 3460 nM.
